# Measured values of several laboratories.
# Target: Serine/threonine-protein kinase LATS2 (LATS2, Homo sapiens, UniProt Q9NRM7)
# Residues used in one study (Q9NRM7 1-1088): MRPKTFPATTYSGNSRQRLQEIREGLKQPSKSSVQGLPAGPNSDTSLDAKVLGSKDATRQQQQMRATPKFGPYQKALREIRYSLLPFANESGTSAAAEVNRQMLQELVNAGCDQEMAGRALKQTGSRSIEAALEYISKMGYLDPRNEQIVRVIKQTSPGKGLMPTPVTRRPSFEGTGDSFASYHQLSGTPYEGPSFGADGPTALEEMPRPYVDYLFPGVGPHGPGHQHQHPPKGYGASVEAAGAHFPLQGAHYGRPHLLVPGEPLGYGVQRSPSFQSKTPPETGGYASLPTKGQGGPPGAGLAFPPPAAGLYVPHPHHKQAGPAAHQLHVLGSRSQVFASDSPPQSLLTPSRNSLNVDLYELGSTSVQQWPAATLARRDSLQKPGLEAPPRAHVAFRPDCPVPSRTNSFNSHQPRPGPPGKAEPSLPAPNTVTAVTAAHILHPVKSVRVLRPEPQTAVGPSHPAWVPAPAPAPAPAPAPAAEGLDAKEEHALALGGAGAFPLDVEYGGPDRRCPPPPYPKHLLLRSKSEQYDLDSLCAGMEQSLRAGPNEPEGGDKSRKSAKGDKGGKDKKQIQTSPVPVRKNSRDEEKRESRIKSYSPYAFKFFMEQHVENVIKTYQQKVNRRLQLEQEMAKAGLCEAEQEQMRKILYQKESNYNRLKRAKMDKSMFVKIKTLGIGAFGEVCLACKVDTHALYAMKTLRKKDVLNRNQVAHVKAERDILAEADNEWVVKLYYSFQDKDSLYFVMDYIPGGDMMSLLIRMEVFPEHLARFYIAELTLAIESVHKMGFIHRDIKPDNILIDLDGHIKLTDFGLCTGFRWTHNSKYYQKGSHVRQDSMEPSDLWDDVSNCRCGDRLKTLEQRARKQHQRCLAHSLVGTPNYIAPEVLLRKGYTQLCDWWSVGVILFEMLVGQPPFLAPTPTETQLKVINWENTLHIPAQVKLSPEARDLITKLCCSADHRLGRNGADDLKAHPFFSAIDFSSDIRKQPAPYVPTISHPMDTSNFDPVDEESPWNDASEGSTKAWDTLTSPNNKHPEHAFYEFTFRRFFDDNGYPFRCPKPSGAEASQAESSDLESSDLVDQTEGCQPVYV
Structure (SMILES),effect on,technique,concentration,remaining binding [%]
CN(C)c1nccc(-c2cnc3ncccn23)n1,binding,,1 µM,79
Cc1nc(C2CCN(C(=O)c3ccc(OC(F)(F)F)cc3N)CC2)c2ncc(N3CCN(C)CC3)cc2n1,cell-free assay,competition with immobilised ligand,1 µM,100
C[C@@H]1CCN(c2nccc(-c3cnn4ncccc34)n2)C1,binding,,1 µM,93
C[C@H](c1ccc(F)cc1)N(Cc1cccc(C(=O)O)c1)C(=O)c1cnc2ccccc2c1,cell-free assay,competition with immobilised ligand,1 µM,64
CN(CCCC(F)(F)F)c1nccc(-c2cnn3ncccc23)n1,binding,,1 µM,100
COc1cc(-c2cn(C3CCc4ccccc4N(CC(F)(F)F)C3=O)nn2)ccc1-n1ccc(C)n1 (centres unmarked),cell-free assay,competition with immobilised ligand,1 µM,69
COc1cnc(Nc2cccc(S(N)(=O)=O)c2)nc1N1CCN(c2ccccc2)C(=O)C1,binding,competition with immobilised ligand,1 µM,100
O=C(c1ccc(Nc2ncc(Cl)c(-c3ccc(Cl)s3)n2)cc1)N1CCC(N2CCCC2)CC1,binding,competition with immobilised ligand,1 µM,3.8
CCCNc1nc(C#Cc2ccc(Cl)s2)nc2c1ncn2[C@H]1[C@H](O)[C@H](O)[C@]2(C(=O)NC)C[C@H]12,binding,competition with immobilised ligand,10 µM,26
Cn1nc(C(=O)NCc2ccc(C(=O)O)cc2)cc1-c1ccc2[nH]ccc2c1,cell-free assay,competition with immobilised ligand,0.1 µM,100
COc1ccnn2ncc(-c3ccnc(N(C)C)n3)c12,binding,,1 µM,100
O=C(c1ccc(Nc2nccc(-c3cc4ccccc4s3)n2)cc1)N1CCC(N2CCCC2)CC1,binding,competition with immobilised ligand,1 µM,72
O=C1CCc2cc(Nc3cc(OC4CCOCC4)c([N+](=O)[O-])cc3Cl)ccc2N1,cell-free assay,competition with immobilised ligand,1 µM,80
CC1CCCN1c1nccc(-c2cnn3ncccc23)n1 (centres unmarked),binding,,1 µM,100
CCN1CCN(Cc2ccc(C(=O)Nc3ccc(C)c(Oc4ccc5c(c4)CC(=O)N5)c3)cc2C(F)(F)F)CC1,binding,competition with immobilised ligand,1 µM,100
O=C(Nc1c[nH]nc1C(=O)NC1CCNCC1)c1cc(F)cc(F)c1,binding,competition with immobilised ligand,1 µM,94
N[C@H]1CCN(c2nccc(-c3cnn4ncccc34)n2)C1,binding,,1 µM,74
Nc1ncc2c(n1)-c1c([nH]c3ccc(C#CC4CC4)cc13)CCCC2,binding,competition with immobilised ligand,1 µM,91
CNC(=O)[C@@H]1CC[C@@H](n2c(-c3ccc4cnccc4c3)nc3ccc(C(=O)NCc4cccc(C(N)=O)c4)cc32)C1,binding,competition with immobilised ligand,1 µM,100
C[C@@]1(Cc2ccc(C#N)cc2)C(=O)N(c2cc(Cl)cc(Cl)c2)c2ncc(C(=O)NC3(c4nc(C5CCC5)no4)CC3)n21,cell-free assay,competition with immobilised ligand,1 µM,92
